≈ marks a conversion by molar mass, not a printed value.
What was measured:
Assay type in all cases: functional
[1] = test system: Human alphaherpesvirus 2; experiment: Minimum inhibitory concentration required to reduce herpes simplex virus-2 (HSV-2 (G)) virus-induced cytopathicity by 50%
[2] = test system: Human alphaherpesvirus 1; experiment: Minimum inhibitory concentration required to reduce thymidine kinase deficient-HSV-1 (B2006) virus-induced cytopathicity by 50%
[3] = Minimum inhibitory concentration required to reduce virus-induced cell growth by 50%; conditions: Homo sapiens
[4] = test system: Human alphaherpesvirus 3; experiment: Minimum inhibitory concentration required to reduce Varicella-Zoster virus (VZV (Oka)) virus-induced cytopathicity by 50%
[5] = test system: Cytomegalovirus; experiment: Minimum inhibitory concentration required to reduce cytomegalo virus (CMV (Davis)) virus-induced cytopathicity by 50%; conditions: Human betaherpesvirus 5
[6] = test system: Vesicular stomatitis virus; experiment: Minimum inhibitory concentration required to reduce VSV virus-induced cytopathicity by 50%
[7] = test system: Human alphaherpesvirus 1; experiment: Minimum inhibitory concentration required to reduce herpes simplex virus-1 (HSV-1 (KOS)) virus-induced cytopathicity by 50%
[8] = test system: Human alphaherpesvirus 3; experiment: Minimum inhibitory concentration required to reduce TK-VZV (07-1) virus-induced cytopathicity by 50%
[9] = test system: Vaccinia virus; experiment: Minimum inhibitory concentration required to reduce vaccinia virus (VV) virus-induced cytopathicity by 50%; conditions: Orthopoxvirus vaccinia
[10] = test system: Cell line; experiment: Minimum concentration required to cause a microscopically detectable alteration of cell morphology; conditions: Homo sapiens
Summary of the method: (§1)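 Cytotoxicity read as the minimum concentration causing a microscopically detectable alteration of normal cell morphology. Cells were human embryonic skin-muscle (E6SM) or human embryonic lung (HEL), seeded in 96-well plates.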

[11] = test system: Human alphaherpesvirus 3; experiment: Minimum inhibitory concentration required to reduce TK-VZV (YS/R) virus-induced cytopathicity by 50%
[12] = test system: Cytomegalovirus; experiment: Minimum inhibitory concentration required to reduce cytomegalo virus (CMV (AD-169)) virus-induced cytopathicity by 50%; conditions: Human betaherpesvirus 5
[13] = test system: Human alphaherpesvirus 1; experiment: Minimum inhibitory concentration required to reduce thymidine kinase deficient-HSV-1 (VMW 1837) virus-induced cytopathicity by 50%
[14] = test system: Human alphaherpesvirus 2; experiment: Minimum inhibitory concentration required to reduce herpes simplex virus-2 (HSV-2 (Lyons)) virus-induced cytopathicity by 50%
[15] = test system: Human alphaherpesvirus 1; experiment: Minimum inhibitory concentration required to reduce herpes simplex virus-1 (HSV-1 (McIntyre)) virus-induced cytopathicity by 50%
[16] = test system: Human alphaherpesvirus 2; experiment: Minimum inhibitory concentration required to reduce herpes simplex virus-2 (HSV-2 (196)) virus-induced cytopathicity by 50%
[17] = test system: Human alphaherpesvirus 1; experiment: Minimum inhibitory concentration required to reduce herpes simplex virus-1 (HSV-1 (F)) virus-induced cytopathicity by 50%
[18] = test system: Mus musculus; experiment: Survival of mice after intraperitoneal infection with HSV-1 (KOS) and oral administration of 25 mg/kg at day 12
Summary of the method: (§2)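 Mice were infected intraperitoneally with HSV-1 (KOS), 10 mice per group. Drug was given by oral gavage once daily for 5 days, starting on the day of infection, at 25, 100 or 250 mg/kg per day. Vehicle was a 90:10 suspension of Sirupus Simplex and propylene glycol; the placebo group got the same syrup. Surviving mice were counted over 20 days.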

[19] = test system: Mus musculus; experiment: Survival of mice after intraperitoneal infection with HSV-1 (KOS) and oral administration of 250 mg/kg at day 9; summary of the method: as §2
[20] = test system: Mus musculus; experiment: Survival of mice after intraperitoneal infection with HSV-1 (KOS) and oral administration of 100 mg/kg at day 9; summary of the method: as §2
[21] = test system: Mus musculus; experiment: Survival of mice after intraperitoneal infection with HSV-1 (KOS) and oral administration of 100 mg/kg at day 6; summary of the method: as §2
[22] = test system: Mus musculus; experiment: Survival of mice after intraperitoneal infection with HSV-1 (KOS) and oral administration of 100 mg/kg at day 3; summary of the method: as §2
[23] = test system: Mus musculus; experiment: Survival of mice after intraperitoneal infection with HSV-1 (KOS) and oral administration of 25 mg/kg at day 6; summary of the method: as §2
[24] = test system: Mus musculus; experiment: Survival of mice after intraperitoneal infection with HSV-1 (KOS) and oral administration of 250 mg/kg at day 3; summary of the method: as §2
[25] = test system: Mus musculus; experiment: Survival of mice after intraperitoneal infection with HSV-1 (KOS) and oral administration of 250 mg/kg at day 12; summary of the method: as §2
[26] = test system: Mus musculus; experiment: Survival of mice after intraperitoneal infection with HSV-1 (KOS) and oral administration of 100 mg/kg at day 0; summary of the method: as §2
[27] = test system: Mus musculus; experiment: Survival of mice after intraperitoneal infection with HSV-1 (KOS) and oral administration of 100 mg/kg at day 12; summary of the method: as §2
[28] = test system: Mus musculus; experiment: Survival of mice after intraperitoneal infection with HSV-1 (KOS) and oral administration of 100 mg/kg at day 20; summary of the method: as §2
[29] = test system: Mus musculus; experiment: Survival of mice after intraperitoneal infection with HSV-1 (KOS) and oral administration of 25 mg/kg at day 0; summary of the method: as §2
[30] = test system: Mus musculus; experiment: Survival of mice after intraperitoneal infection with HSV-1 (KOS) and oral administration of 250 mg/kg at day 20; summary of the method: as §2
[31] = test system: Mus musculus; experiment: Survival of mice after intraperitoneal infection with HSV-1 (KOS) and oral administration of 25 mg/kg at day 3; summary of the method: as §2
[32] = test system: Mus musculus; experiment: Survival of mice after intraperitoneal infection with HSV-1 (KOS) and oral administration of 250 mg/kg at day 0; summary of the method: as §2
[33] = test system: Mus musculus; experiment: Survival of mice after intraperitoneal infection with HSV-1 (KOS) and oral administration of 250 mg/kg at day 6; summary of the method: as §2
[34] = test system: Mus musculus; experiment: Survival of mice after intraperitoneal infection with HSV-1 (KOS) and oral administration of 25 mg/kg at day 20; summary of the method: as §2
[35] = test system: Mus musculus; experiment: Survival of mice after intraperitoneal infection with HSV-1 (KOS) and oral administration of 25 mg/kg at day 9; summary of the method: as §2
[36] = test system: Cell line; experiment: Minimum concentration required to cause a microscopically detectable alteration of human cells morphology; summary of the method: as §1

Structure (SMILES)	MIC [1] [µg/mL]	MIC [2] [µg/mL]	MIC [3] [µg/mL]	MIC [4] [µg/mL]	MIC [5] [µg/mL]	MIC [6] [µg/mL]	MIC [7] [µg/mL]	MIC [8] [µg/mL]	MIC [9] [µg/mL]	MIC [10] [µg/mL]	MIC [11] [µg/mL]	MIC [12] [µg/mL]	MIC [13] [µg/mL]	MIC [14] [µg/mL]	MIC [15] [µg/mL]	MIC [16] [µg/mL]	MIC [17] [µg/mL]	other results
C=Cc1ccc(-c2cn([C@H]3C[C@H](O)[C@@H](CO)O3)c(=O)[nH]c2=O)s1	> 200	> 200	3.5 (≈ 10.4 µM)	7 (≈ 20.8 µM)	> 1	> 200	1 (≈ 2.97 µM)	7 (≈ 20.8 µM)	70 (≈ 208 µM)	400 (≈ 1190 µM)	10 (≈ 29.7 µM)	> 1	> 200	–	–	–	–	–
C[Si](C)(C)C#Cc1ccc(-c2cn([C@H]3C[C@H](O)[C@@H](CO)O3)c(=O)[nH]c2=O)s1	> 40	> 40	10 (≈ 24.6 µM)	0.2 (≈ 0.492 µM)	> 10	> 40	0.07 (≈ 0.172 µM)	21 (≈ 51.7 µM)	> 40	100 (≈ 246 µM)	20 (≈ 49.2 µM)	> 10	> 40	–	–	–	–	–
Cc1ccc(-c2cn([C@H]3C[C@H](O)[C@@H](CO)O3)c(=O)[nH]c2=O)s1	50 (≈ 154 µM)	400 (≈ 1230 µM)	> 50	0.08 (≈ 0.247 µM)	> 40	> 400	0.2 (≈ 0.617 µM)	> 40	> 200	> 200	> 40	> 40	150 (≈ 462 µM)	20 (≈ 61.7 µM)	0.7 (≈ 2.16 µM)	150 (≈ 462 µM)	0.2 (≈ 0.617 µM)	–
O=c1[nH]c(=O)n([C@H]2C[C@H](O)[C@@H](CO)O2)cc1/C=C/Br [BRIVUDINE]	70 (≈ 210 µM)	> 200	> 50	0.004 (≈ 0.012 µM)	–	> 200	0.01 (≈ 0.03 µM)	> 40	0.2 (≈ 0.6 µM)	> 400	> 40	–	10 (≈ 30 µM)	70 (≈ 210 µM)	0.01 (≈ 0.03 µM)	> 400	0.02 (≈ 0.06 µM)	No. of mice [18]: 3; No. of mice [19]: 10; No. of mice [20]: 8; No. of mice [21]: 9; No. of mice [22]: 9; No. of mice [23]: 10; No. of mice [24]: 10; No. of mice [25]: 10; No. of mice [26]: 10; No. of mice [27]: 8; No. of mice [28]: 7; No. of mice [29]: 10; No. of mice [30]: 9; No. of mice [31]: 10; No. of mice [32]: 10; No. of mice [33]: 10; No. of mice [34]: 3; No. of mice [35]: 4
O=c1[nH]c(=O)n([C@H]2C[C@H](O)[C@@H](CO)O2)cc1-c1cccs1	50 (≈ 161 µM)	> 100	45 (≈ 145 µM)	3 (≈ 9.67 µM)	40 (≈ 129 µM)	> 100	1.5 (≈ 4.83 µM)	8 (≈ 25.8 µM)	20 (≈ 64.4 µM)	100 (≈ 322 µM)	30 (≈ 96.7 µM)	60 (≈ 193 µM)	> 100	20 (≈ 64.4 µM)	0.3 (≈ 0.967 µM)	50 (≈ 161 µM)	0.35 (≈ 1.13 µM)	–
O=c1[nH]c(=O)n(C2O[C@H](CO)[C@@H](O)[C@@H]2O)cc1-c1ccc(Cl)s1 (some centres not stated)	300 (≈ 832 µM)	> 400	> 50	0.08 (≈ 0.222 µM)	70 (≈ 194 µM)	> 400	0.15 (≈ 0.416 µM)	60 (≈ 166 µM)	> 150	> 400	37 (≈ 103 µM)	30 (≈ 83.2 µM)	> 400	150 (≈ 416 µM)	0.015 (≈ 0.0416 µM)	150 (≈ 416 µM)	0.05 (≈ 0.139 µM)	–
O=c1[nH]c(=O)n([C@H]2C[C@H](O)[C@@H](CO)O2)cc1-c1ccsc1	70 (≈ 226 µM)	150 (≈ 483 µM)	> 50	1.5 (≈ 4.83 µM)	> 40	> 100	0.3 (≈ 0.967 µM)	35 (≈ 113 µM)	> 40	> 100	20 (≈ 64.4 µM)	> 40	> 100	70 (≈ 226 µM)	0.04 (≈ 0.129 µM)	100 (≈ 322 µM)	0.6 (≈ 1.93 µM)	–
O=c1[nH]c(=O)n([C@H]2C[C@H](O)[C@@H](CO)O2)cc1-c1ccoc1	150 (≈ 510 µM)	100 (≈ 340 µM)	> 50	50 (≈ 170 µM)	80 (≈ 272 µM)	> 200	0.5 (≈ 1.7 µM)	> 40	> 40	–	> 40	80 (≈ 272 µM)	> 200	30 (≈ 102 µM)	0.07 (≈ 0.238 µM)	150 (≈ 510 µM)	0.5 (≈ 1.7 µM)	MIC [36]: > 40 µg/mL
O=c1[nH]c(=O)n([C@H]2C[C@H](O)[C@@H](CO)O2)cc1-c1ccc(I)s1	> 40	> 40	> 50	0.07 (≈ 0.16 µM)	> 40	> 40	0.04 (≈ 0.0917 µM)	10 (≈ 22.9 µM)	> 40	100 (≈ 229 µM)	40 (≈ 91.7 µM)	> 40	> 40	–	–	–	–	–
